{"source": "paper PMC5456262", "about": "(Biochemistry, 2017)", "key": {"[1]": {"target": "LacY mutant 32C/245C (I32C/N245C) (Escherichia coli, UniProt P02920, I32C/N245C)", "sequence (P02920 whole entry I32C/N245C)": "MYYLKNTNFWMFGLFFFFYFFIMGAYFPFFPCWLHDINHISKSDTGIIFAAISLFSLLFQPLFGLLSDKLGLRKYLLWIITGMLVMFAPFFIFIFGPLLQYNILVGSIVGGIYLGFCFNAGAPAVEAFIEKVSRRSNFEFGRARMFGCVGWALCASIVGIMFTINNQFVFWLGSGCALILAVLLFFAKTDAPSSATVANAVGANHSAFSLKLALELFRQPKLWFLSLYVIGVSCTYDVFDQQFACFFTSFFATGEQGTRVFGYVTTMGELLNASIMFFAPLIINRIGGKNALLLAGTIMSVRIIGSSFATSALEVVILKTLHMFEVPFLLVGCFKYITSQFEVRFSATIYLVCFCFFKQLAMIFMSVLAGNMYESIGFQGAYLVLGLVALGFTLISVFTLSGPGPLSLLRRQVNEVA", "assay": "biochemical", "type": "binding"}, "[2]": {"target": "LacY mutant 32C/245C (I32C/N245C) reconstituted into PL (Escherichia coli, UniProt P02920, I32C/N245C)", "sequence (P02920 whole entry I32C/N245C)": "as above", "assay": "biochemical", "type": "binding"}, "[3]": {"target": "LacY mutant 35C/245C (H35C/N245C) (Escherichia coli, UniProt P02920, H35C/N245C)", "sequence (P02920 whole entry H35C/N245C)": "as the sequence (P02920 whole entry I32C/N245C) above, with C32I, H35C counted along it", "assay": "NPG binding to mutant 35C/245C solubilized in DDM, stopped-flow Trp151→NPG FRET"}, "I32C LacY": {"target": "I32C LacY (Escherichia coli, UniProt P02920, I32C)", "sequence (P02920 whole entry I32C)": "as the sequence (P02920 whole entry I32C/N245C) above, with C245N counted along it", "assay": "NPG binding to control single-Cys mutant I32C, stopped-flow", "conditions": "Figure S3"}, "H35C LacY": {"target": "H35C LacY (Escherichia coli, UniProt P02920, H35C)", "sequence (P02920 whole entry H35C)": "as the sequence (P02920 whole entry I32C/N245C) above, with C32I, H35C, C245N counted along it", "assay": "NPG binding to control single-Cys mutant H35C, stopped-flow", "conditions": "Figure S3"}, "N245C LacY": {"target": "N245C LacY (Escherichia coli, UniProt P02920, N245C)", "sequence (P02920 whole entry N245C)": "as the sequence (P02920 whole entry I32C/N245C) above, with C32I counted along it", "assay": "NPG binding to control single-Cys mutant N245C, stopped-flow", "conditions": "Figure S3"}, "[4]": {"target": "LacY control mutants I32C, H35C, or N245C", "assay": "Galactoside", "type": "binding, Escherichia coli", "conditions": "range over three control mutants, presence or absence of Cu^2+", "method_in_brief": "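Purified LacY single-Cys mutants were pretreated with CuSO4 (oxidizing) or 10 mM TCEP (reducing) for 10 min at room temperature, with stopped-flow final TCEP at 2 mM. Buffer was 50 mM NaPi pH 7.5, with 0.02% DDM for detergent-solubilized protein. Protein was preincubated 5 min with NPG at varied concentrations, then mixed by stopped-flow with 15 mM TDG. Trp151→NPG FRET was read at ex 295/em 340 nm, and single-exponential fits gave koff.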"}, "[5]": {"target": "mutant 32C/245C LacY–Nb9065 complex in PL (Escherichia coli, UniProt P02920, I32C/N245C)", "sequence (P02920 whole entry I32C/N245C, one chain of several)": "as the sequence (P02920 whole entry I32C/N245C) above", "type": "binding"}, "WT LacY in PL": {"target": "WT LacY in PL", "conditions": "cited from earlier work"}, "[6]": {"conditions": "DDM, Cu^2+, directly measured NPG binding rates"}, "[7]": {"conditions": "Kd^app calculated = Kd(1 + kr/kf), DDM, cross-linked with Cu^2+"}, "[8]": {"conditions": "read-out: kon from two-step conformational selection fit"}}, "note": "Several values for one entry are separate records, joined by “and”; a condition that tells them apart may be missing. Equal entries are not always repeated."}
{"compound": "O=[N+]([O-])c1ccc(O[C@H]2O[C@H](CO)[C@H](O)[C@H](O)[C@H]2O)cc1", "note": "[NPG, 4-nitrophenyl α-D-galactopyranoside]", "values": [{"measurement": "kobs limit at high sugar concentrations", "setting": "[1]; [6]", "value": "40 to 50", "unit": "s⁻¹"}, {"measurement": "koff (rate of NPG displacement by excess TDG)", "setting": "[1]; DDM, cross-linked in the presence of Cu^2+", "value": "9.1 ± 0.9", "unit": "s⁻¹"}, {"measurement": "Kd", "setting": "[1]; [7]", "value": 68, "unit": "µM"}, {"measurement": "kon", "setting": "[1]; [8]", "value": "640000 ± 120000", "unit": "M⁻¹ s⁻¹"}, {"measurement": "Kd", "setting": "[2]", "value": "7 ± 1", "unit": "µM"}, {"measurement": "sugar binding (NPG displacement)", "setting": "[2]; PL, cross-linked in the presence of Cu^2+, 400 μM NPG", "value": "no sugar binding"}, {"measurement": "kobs (NPG binding rate measured directly, independent of NPG concentration)", "setting": "[2]; PL, reducing conditions (TCEP), no Nb9065", "value": "2.2 ± 0.4 s⁻¹ and 2 s⁻¹"}, {"measurement": "koff", "setting": "[2]; read-out: koff (displacement rate)", "value": "24 ± 3", "unit": "s⁻¹"}, {"measurement": "kobs limit at high sugar concentrations", "setting": "[3]; [6]", "value": "40 to 50", "unit": "s⁻¹"}, {"measurement": "Kd", "setting": "[3]; [7]", "value": 91, "unit": "µM"}, {"measurement": "kon", "setting": "[3]; [8]", "value": "700000 ± 160000", "unit": "M⁻¹ s⁻¹"}, {"measurement": "kobs (sugar binding rate measured directly)", "setting": "I32C LacY", "value": 20, "unit": "s⁻¹"}, {"measurement": "kobs (sugar binding rate measured directly)", "setting": "H35C LacY", "value": 33, "unit": "s⁻¹"}, {"measurement": "kobs (sugar binding rate measured directly)", "setting": "N245C LacY", "value": 26, "unit": "s⁻¹"}, {"measurement": "Kd", "setting": "[4]", "value": "3 to 17", "unit": "µM"}, {"measurement": "koff", "setting": "[4]", "value": "33 to 102", "unit": "s⁻¹"}, {"measurement": "Kd", "setting": "[5]", "value": "6 ± 2", "unit": "µM"}, {"measurement": "kon", "setting": "[5]; read-out: kon from concentration dependence of binding rates measured directly", "value": "3.7e+06 ± 200000", "unit": "M⁻¹ s⁻¹"}, {"measurement": "Kd", "setting": "WT LacY in PL; WT LacY in PL", "value": 11, "unit": "µM"}, {"measurement": "koff", "setting": "WT LacY in PL; WT LacY in PL", "value": 111, "unit": "s⁻¹"}, {"measurement": "kon estimated from displacement experiments", "setting": "WT LacY in PL; WT LacY reconstituted into PL", "value": 10, "unit": "µM⁻¹ s⁻¹"}, {"measurement": "kobs (sugar binding rate, independent of sugar concentration)", "setting": "WT LacY in PL; reconstituted WT LacY", "value": 21, "unit": "s⁻¹"}]}
